Test results as given in ChEMBL document CHEMBL2321650, “Novel HldE-K inhibitors leading to attenuated Gram negative bacterial virulence” (J Med Chem, 2013).
Converted amounts (≈) assume the structure as drawn.

Assays:
[1] = Inhibition of Escherichia coli O18:K1 C7 hldE-K expressed in Escherichia coli BL21 using beta-heptose 7-phosphate as substrate incubated for 30 mins prior to substrate addition measured after 30 mins by luminescence assay
How it was run: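 E. coli HldE (His-tagged, IPTG-induced, Ni-NTA-purified), 3 nM, preincubated 30 min at room temperature with inhibitor in Hepes pH 7.5, MnCl₂, KCl, 0.012% Triton-X100, DTT, MBP. Reaction with 0.2 μM heptose 7-phosphate and 0.2 μM ATP, 30 min at room temperature. Remaining ATP read by luciferase/luciferin luminescence; 6−10 concentrations fitted to a Langmuir model for IC50.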

[2] = system: Escherichia coli; experiment: Antimicrobial activity against acrAB, tolC-deficient Escherichia coli str. K-12 substr. MG1655 after overnight incubation in presence of erythromycin; type: functional
How it was run: (§1)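 Broth microdilution MIC in cation-adjusted MHB, final inoculum 5 × 10⁵ CFU/mL from early-to-log preculture; serial compound dilutions in 2% DMSO, overnight at 35 °C, growth scored visually. Each strain tested with and without erythromycin (1 μg/mL for K12 ΔacrAB ΔtolC, 8 μg/mL for K1 wild type, 1 μg/mL for K1 ΔtolC).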

[3] = system: Escherichia coli; experiment: Antimicrobial activity against acrAB, tolC-deficient Escherichia coli str. K-12 substr. MG1655 after overnight incubation in absence of erythromycin; type: functional; how it was run: as §1
[4] = system: Escherichia coli; experiment: Antimicrobial activity against tolC-deficient Escherichia coli O18:K1:H7 after overnight incubation in absence of erythromycin; type: functional; how it was run: as §1
[5] = system: Escherichia coli; experiment: Antimicrobial activity against tolC-deficient Escherichia coli O18:K1:H7 after overnight incubation in presence of erythromycin; type: functional; how it was run: as §1
[6] = Inhibition of Escherichia coli O18:K1 C7 ribokinase expressed in Escherichia coli BL21 using D-ribose as substrate incubated for 30 mins prior to substrate addition measured after 30 mins by luminescence assay
How it was run: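 Ribokinase run as the HldE kinase assay: purified E. coli ribokinase at 0.6 nM, 3 μM D-ribose, 3 μM ATP. Inhibitor preincubated 30 min, reaction run 30 min at room temperature, luciferase luminescence read-out, IC50 from 6−10 concentrations.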

[7] = Inhibition of Neisseria meningitidis 2C43 hldE-K expressed in Escherichia coli BL21 using beta-heptose 7-phosphate as substrate incubated for 30 mins prior to substrate addition measured after 30 mins by luminescence assay
How it was run: (§2)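 HldE kinase luminescence assay as for E. coli, with enzyme at 20 nM for K. pneumoniae, 20 nM for N. meningitidis and 10 nM for S. marcescens. Heptose 7-phosphate and ATP each at 0.2 μM; 30 min preincubation and 30 min reaction at room temperature.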

[8] = Inhibition of Serratia marcescens NEM017811 hldE-K expressed in Escherichia coli BL21 using beta-heptose 7-phosphate as substrate incubated for 30 mins prior to substrate addition measured after 30 mins by luminescence assay; how it was run: as §2
[9] = system: Klebsiella pneumoniae; experiment: Inhibition of Klebsiella pneumoniae ATCC 700603 hldE-K expressed in Escherichia coli BL21 using beta-heptose 7-phosphate as substrate incubated for 30 mins prior to substrate addition measured after 30 mins by luminescence assay; settings: ATCC 700603, BL21; how it was run: as §2
[10] = system: HepG2; experiment: Cytotoxicity against human HepG2 cells after overnight incubation by one cell proliferation assay; type: cell-based
How it was run: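 HepG2 cells at 2 × 10⁴ per well in EMEM with 10% FBS, grown overnight at 37 °C in 5% CO₂. Medium then replaced by compound dilutions in medium with 2% DMSO for overnight incubation. Viability read by CellTiter Aqueous One MTS absorbance at 490 nm.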

Row | SMILES | IC50 [1] [nM] | MIC [2] [µg/mL] | MIC [3] [µg/mL] | MIC [4] [µg/mL] | MIC [5] [µg/mL] | also measured
1 | COc1cccc(OC)c1-c1cnnc(NCc2nc3ccccc3[nH]2)n1 | > 300000 |  |  |  |  | 
2 | COc1ccc2sc(CNc3nncc(-c4c(C)cccc4C)n3)nc2c1 | 360 | > 32 | > 32 | > 32 | > 32 | 
3 | O=C(O)COc1ccc2sc(CNc3nncc(-c4c(Cl)cccc4Cl)n3)nc2c1 | 19 | 32 | > 32 | > 32 | > 32 | IC50 [6]: > 300000 nM; IC50 [7]: 1800 nM; IC50 [8]: 41 nM; IC50 [9]: 100 nM
4 | COc1ccc2sc(CNc3nncc(-c4cc(-c5ccn[nH]5)ccc4Cl)n3)nc2c1 | 53 | > 32 | > 32 | > 32 | > 32 | 
5 | COc1ccc2sc(CNc3nncc(-c4c(C)cc(Br)cc4C)n3)nc2c1 | 1200 |  |  |  |  | 
6 | COc1cccc(OC)c1-c1cnnc(NCc2nc3ccc(O)cc3s2)n1 | 3400 |  |  |  |  | 
7 | COc1ccc2sc(CNc3nncc(-c4c(C)cccc4O)n3)nc2c1 | 69 | 8 | > 32 | > 32 | > 32 | IC50 [6]: > 300000 nM; IC50 [7]: 9800 nM; IC50 [8]: 160 nM; IC50 [9]: 430 nM
8 | COc1ccc2sc(CNc3nncc(-c4ccccc4Cl)n3)nc2c1 | 1400 |  |  |  |  | 
9 | COc1ccc2sc(CNc3nncc(C(C)(C)O)n3)nc2c1 | > 300000 |  |  |  |  | 
10 | Cc1oc(-c2ccccc2)nc1C(=O)N(CC(=O)O)Cc1ccccn1 | 51000 |  |  |  |  | 
11 | COc1cccc(OC)c1-c1cnnc(NCc2nc3ccc(NC(C)=O)cc3s2)n1 | 49000 |  |  |  |  | 
12 | COc1ccc2sc(CNc3nncc(-c4c(C)cc(N)cc4C)n3)nc2c1 | 320 |  |  |  |  | 
13 | COc1ccc2sc(CNc3nncc(N4[C@H](C)CCC[C@@H]4C)n3)nc2c1 | > 300000 |  |  |  |  | 
14 | COc1cccc(OC)c1-c1cnnc(OCc2nc(C)c(C)s2)n1 | 40000 |  |  |  |  | 
15 | COc1ccc2sc(CNc3nncc(-c4c(C)cc(NC(C)=O)cc4C)n3)nc2c1 | 240 | > 32 | > 32 | > 32 | > 32 | 
16 | COc1cccc(OC)c1-c1cnnc(N(C)Cc2nc(C)c(C)s2)n1 | 5000 |  |  |  |  | 
17 | COc1ccc2sc(CNc3nncc(-c4c(OC)ccc5ccccc45)n3)nc2c1 | 51 | > 32 | > 32 | > 32 | > 32 | 

The next lines start with results.

Row | IC50 [1] [nM] | MIC [2] [µg/mL] | MIC [3] [µg/mL] | MIC [4] [µg/mL] | MIC [5] [µg/mL] | SMILES | also measured
18 | 15000 |  |  |  |  | COc1cccc(OC)c1-c1cnnc(NCc2nc3ccc(CO)cc3s2)n1 | 
19 | 760 |  |  |  |  | COc1ccc2sc(CNc3nncc(-c4cc(Br)ccc4Cl)n3)nc2c1 | 
20 | > 300000 |  |  |  |  | COc1ccc2sc(CNc3nncc(C(C)C)n3)nc2c1 | 
21 | 2400 |  |  |  |  | COc1ccc2sc(CNc3nncc(-c4c(F)cccc4F)n3)nc2c1 | 
22 | 20 | 0.063 | 2 (≈ 4.98 µM) | > 32 | 2 | Oc1ccc2sc(CNc3nncc(-c4c(O)ccc5ccccc45)n3)nc2c1 | IC50 [6]: > 300000 nM; IC50 [7]: 1300 nM; IC50 [8]: 41 nM; IC50 [9]: 85 nM; Activity [10]: 20 µg/mL
23 | 390 |  |  |  |  | COc1cccc(OC)c1-c1cnnc(NCc2nc3cc(O)ccc3s2)n1 | 
24 | 67 | > 32 | > 32 | > 32 | > 32 | NC(=O)COc1ccc2sc(CNc3nncc(-c4c(Cl)cccc4Cl)n3)nc2c1 | 
25 | 89000 |  |  |  |  | COC(=O)c1ccc2nc(CNc3nncc(-c4c(OC)cccc4OC)n3)sc2c1 | 
26 | 46000 |  |  |  |  | COc1cccc(OC)c1-c1cnnc(N(CCC(=O)O)Cc2nc3ccccc3s2)n1 | 
27 | 130 | > 32 | > 32 | > 32 | > 32 | COc1ccc2sc(CNc3nncc(-c4c(Cl)cccc4Cl)n3)nc2c1 | IC50 [6]: > 300000 nM; IC50 [7]: 13000 nM; IC50 [8]: 1200 nM; IC50 [9]: 2300 nM
28 | 250 |  |  |  |  | COc1cccc(OC)c1-c1cnnc(NCc2nc3cc(OCC(=O)O)ccc3s2)n1 | 
29 | 82 | > 32 | > 32 | > 32 | > 32 | COc1ccc2sc(CNc3nncc(-c4c(C)cc(NCCN(C)C)cc4C)n3)nc2c1 | 
30 | 2000 |  |  |  |  | COc1cccc(OC)c1-c1cnnc(N(CC(=O)O)Cc2nc3ccccc3s2)n1 | 
31 | 54000 |  |  |  |  | COc1cccc(OC)c1-c1cnnc(NC(C)c2nc(C)c(C)s2)n1 (stereo not drawn) | 
